Consider nine molecules from ChEMBL document CHEMBL1142184, “Treatment and outcomes of infections by methicillin-resistant Staphylococcus aureus at an ambulatory clinic” (2007).

Test [1] deals with Staphylococcus aureus. The experiment in a line: Antibacterial activity against methicillin-susceptible Staphylococcus aureus isolates from skin or soft tissue infection outpatients. The class given is functional. The procedure, abridged: (§1)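 Isolates came from S. aureus-positive wound cultures. Clinicians took these at their discretion when resistant infection was suspected, in clinic patients with signs or symptoms of skin or soft tissue infection. Only cases with recorded antibiotic sensitivities were included. Nasal carriage cultures and outside-hospital cases lacking culture data were excluded. Yearly susceptibility trends used the Mantel score test, two-sided.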

Test [2] deals with Staphylococcus aureus. Put plainly: Antibacterial activity against methicillin-resistant Staphylococcus aureus isolates from skin or soft tissue infection outpatients. The test is classed as functional. The procedure, abridged:
as §1

For the molecule `O=C(O)c1cn(C2CC2)c2cc(N3CCNCC3)c(F)cc2c1=O` [CIPROFLOXACIN], the Activity is reported as 8.8% in the test with Staphylococcus aureus [1] and 78.5% in the test with Staphylococcus aureus [2].

As to `CN[C@H](CC(C)C)C(=O)N[C@H]1C(=O)N[C@@H](CC(N)=O)C(=O)N[C@H]2C(=O)N[C@H]3C(=O)N[C@H](C(=O)N[C@H](C(=O)O)c4cc(O)cc(O)c4-c4cc3ccc4O)[C@H](O)c3ccc(c(Cl)c3)Oc3cc2cc(c3O[C@@H]2O[C@H](CO)[C@@H](O)[C@H](O)[C@H]2O[C@H]2C[C@](C)(N)[C@H](O)[C@H](C)O2)Oc2ccc(cc2Cl)[C@H]1O` [VANCOMYCIN], the Activity in the test with Staphylococcus aureus [1] and in the test with Staphylococcus aureus [2] was 0% in each case.

Molecule `CO[C@H]1/C=C/O[C@@]2(C)Oc3c(C)c(O)c4c(O)c(c(/C=N/N5CCN(C)CC5)c(O)c4c3C2=O)NC(=O)/C(C)=C\C=C\[C@H](C)[C@H](O)[C@@H](C)[C@@H](O)[C@@H](C)[C@H](OC(C)=O)[C@@H]1C` [RIFAMPIN] returned an Activity in the test on Staphylococcus aureus [1] of 0%.

For the molecule `CC[C@H]1OC(=O)[C@H](C)[C@@H](O[C@H]2C[C@@](C)(OC)[C@@H](O)[C@H](C)O2)[C@H](C)[C@@H](O[C@@H]2O[C@H](C)C[C@H](N(C)C)[C@H]2O)[C@](C)(O)C[C@@H](C)C(=O)[C@H](C)[C@@H](O)[C@]1(C)O` [ERYTHROMYCIN], the Activity is 57.9% in the test on Staphylococcus aureus [1] and 93.8% with Staphylococcus aureus [2].

For `Cc1nnc(SCC2=C(C(=O)O)N3C(=O)[C@@H](NC(=O)Cn4cnnn4)[C@H]3SC2)s1` [CEFAZOLIN], the values for the Activity in the test on Staphylococcus aureus [1] and in the test with Staphylococcus aureus [2] were 0% and 100%, respectively.

`CN(C)[C@@H]1C(O)=C(C(N)=O)C(=O)[C@@]2(O)C(O)=C3C(=O)c4c(O)cccc4[C@@](C)(O)[C@H]3C[C@@H]12` [TETRACYCLINE]: the figures for the Activity in the test on Staphylococcus aureus [1] and in the test on Staphylococcus aureus [2] were 0% and 53.8%, respectively.

With `CCC[C@@H]1C[C@@H](C(=O)NC(C(C)Cl)[C@H]2O[C@H](SC)[C@H](O)[C@@H](O)[C@H]2O)N(C)C1` (single isomer, unassigned) [CLINDAMYCIN], the Activity in the test on Staphylococcus aureus [1] is reported as 7%; in the test on Staphylococcus aureus [2], 48.2%.

Molecule `O=C(N[C@H](CO)[C@H](O)c1ccc([N+](=O)[O-])cc1)C(Cl)Cl` [CHLORAMPHENICOL] gave an Activity in the test on Staphylococcus aureus [1] of 0%.

For `C[C@H]1COc2c(N3CCN(C)CC3)c(F)cc3c(=O)c(C(=O)O)cn1c23.C[C@H]1COc2c(N3CCN(C)CC3)c(F)cc3c(=O)c(C(=O)O)cn1c23.O` [LEVOFLOXACIN], the values for the Activity with Staphylococcus aureus [1] and with Staphylococcus aureus [2] were 0% and 33.3%, respectively.
